This series in a line: Toxicity liver stage against HepG2, at 10uM. The series is classed as cell-based. Also noted: test concentration 10 uM, cell line HepG2-A16-CD81EGFP. The following applies: human, HepG2-A16-CD81EGFP cells; read-out: INHIBITION
In outline: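 Uninfected HepG2-A16-CD81EGFP cells, 3 × 10^3 per well, 1536-well, plated on prespotted compound at 10 μM final, parasite-free screening media added to match infected plates; puromycin 10 μM positive, DMSO 0.5% negative; run in parallel with 48 h PbLuc assay at 37 °C, 5% CO2; viability by CellTiter-Glo luminescence, normalized to controls.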

On to `CCN1CCC[C@@H]1CNC(=O)c1cc(COc2ccccc2)[nH]n1`, for which the cytotoxicity at 10 µM came out at 0.635%.
The value for `CC(C)(O)CN1CCN(C(=O)c2ccc(Cl)c3cccnc23)CC1` was -9.19%.
In the case of `Cc1cc(C)n(CCN2CCC(N(C)Cc3noc(C4CC4)n3)C2)n1` (stereo unspecified), the cytotoxicity at 10 µM is -2.92%.
The value for `Cc1nc(CNC(=O)Nc2ccc3c(c2)CCCC(=O)N3)sc1C` was 5.06%.
The value for `CC(=O)N(Cc1ncc(C)o1)C1CCN(Cc2noc(C)n2)C1` (stereo unspecified) was 0%; that for `Cc1nc(C(=O)N2CC[C@@]3(C[C@H](NS(C)(=O)=O)CCO3)C2)cs1` was -72.9%.
In the case of `Cc1cccc(Nc2cc(C)nc(C3CCN(C(C)C)C3)n2)n1` (stereo unspecified) it was 9.93%; in that of `Cc1ccc(NC2(C(=O)NCCCc3c(C)n[nH]c3C)CCCC2)cc1`, -10.1%.
Turning to `CCC(CC)N1CCC(c2[nH]ncc2S(C)(=O)=O)C1` (stereo unspecified), the cytotoxicity at 10 µM is -3.51%.
In the case of `CC(C)N(C)C(=O)c1ccc(CNc2cncc(Cl)n2)cc1` it was 2.87%.
In the case of `CCC1(O)CCCN(c2ncnc3c2c(C)nn3C)C1` (stereo unspecified) it was 2.14%.
Regarding `CN1CC(=O)N(c2ccsc2)CC12CCN(S(=O)(=O)c1ccccc1)C2` (stereo unspecified), the cytotoxicity at 10 µM was found to be 1.5%.
Turning to `COCc1ccccc1C(=O)N1CCCC(c2cc(C)[nH]n2)C1` (stereo unspecified), the cytotoxicity at 10 µM was -23.2%.
In the case of `CCn1ncc2c1NC(=O)CC2c1cnc(NCc2ccccc2)nc1` (stereo unspecified) it was -6.27%; in that of `O=C1CC[C@H](C(=O)N(CCc2ccccc2)C2CCOC2)N1` (stereo partly specified), 1.15%.
In the case of `COCC(=O)N1CCCC1c1cccc(Nc2ncc(C)s2)n1` (stereo unspecified) it was -17%; in that of `O=C(NCc1cccs1)[C@@H]1CC[C@@H]2[C@@H](CCN2c2ncccn2)O1`, -0.53%.
In the case of `CSCc1noc(CN2CCC3(CC2)CC(=O)N(CC(C)C)C3)n1` it was -0.0813%.
Take `CCC(CC)N(Cc1ccc2c(c1)OCO2)C(=O)c1ccc(=O)n(C)c1`: the cytotoxicity at 10 µM came to 9.06%.
In the case of `CC(=O)c1cccc(NC(=O)C2CN(S(=O)(=O)C3CC3)C2)c1` it was 3.62%; in that of `CN1C(=O)c2cccc(NC(=O)c3cccc(S(C)(=O)=O)c3)c2C1=O`, -7.75%.
The value for `O=C(c1cnccn1)N1C[C@@H]2[C@@H](C1)OCC(=O)N2CC1CCCC1` was 1.58%; that for `Cc1cc(CN2CC[C@H]3[C@H]2CCN3S(C)(=O)=O)oc1C` was -1.69%.
In the case of `CS(=O)(=O)Cc1cc(Cl)c2c(c1)OCCCO2` it was -2.55%.
On to `O=C(CN1CCCC1=O)N1CCC(O)(Cn2ccc3ccncc32)CC1`, for which the cytotoxicity at 10 µM was -5.55%.
The value for `O=C(Cn1c(=O)[nH]c2cn(-c3ccccc3)c(=O)n21)Nc1ccccc1` was 18.6%; that for `Cc1noc(CNc2ccc(CC(=O)N3CCSCC3)cc2)n1` was -2.29%; that for `CCOC(=O)c1coc(N2CCN(Cc3cccc(OC)c3)C(=O)C2)n1` was -1.83%.
The value for `O=C(Cc1ccc(Br)s1)NCC(=O)Nc1cn[nH]c1` was 2.06%; that for `Cc1ccccc1-c1noc(CN2CCc3cncnc3C2)n1` was -11.5%.
In the case of `Cc1nn(CC(=O)O)c(C)c1NS(=O)(=O)c1cccc2ccccc12` it was -8.52%.
For `Cn1cc(C2CCCN2C(=O)CCn2ccc3ccccc32)cn1` (stereo unspecified), the cytotoxicity at 10 µM turned out to be 8.84%.
For `c1ccc(CCN2CCCC(c3ccnc4nccn34)C2)cc1` (stereo unspecified), the cytotoxicity at 10 µM was 4.22%.
In the case of `COc1cccc(-c2csc(Cn3ccc(=O)[nH]c3=O)n2)c1` it was 3.57%; in that of `NC(=O)c1ccc(NC2CCOC3(CCCC3)C2)nn1` (stereo unspecified), -3.13%; in that of `Cc1nc(C2CCCN2CCc2ccccn2)no1` (stereo unspecified), 7.28%.
The value for `Cc1cc(C(=O)N(C)CCCn2cccn2)nc(N)n1` was -7.04%; that for `COCCN1CCC(NCc2ccc(F)cc2F)C1` (stereo unspecified) was -2.67%.
Regarding `CN(c1ccc(F)cc1)S(=O)(=O)c1cc2c(c(C(=O)O)c1)OCCO2`, the cytotoxicity at 10 µM is -5.79%.
The value for `COc1cccc2c1OCC(C(=O)N1CCC(N3CCOC3=O)CC1)C2` (stereo unspecified) was -19.7%; that for `CC(=O)NCCNc1nccc(CCC(F)(F)F)n1` was -146%; that for `CSCCCN1CCCC1c1noc(C)n1` (stereo unspecified) was -7.59%.
In the case of `O=C(NCc1ccoc1)NC1CCN(c2ncccn2)CC1` it was 6.36%.
As to `CCc1noc(C)c1C(=O)N1CCCC1Cn1cc(C)cn1` (stereo unspecified), the cytotoxicity at 10 µM is -6.46%.
In the case of `CC(C)c1cc(NC(=O)CNC2CCc3nc(C(C)C)nn3C2)on1` (stereo unspecified) it was 0.246%; in that of `CCc1nc(C)c(C(=O)N2C[C@@H]3CC[C@H]2CN(S(=O)(=O)N(C)C)C3)s1`, 25%; in that of `Cc1nn(C)c2nc(N3CCCC3c3nccs3)sc12` (stereo unspecified), -2.87%.
In the case of `CN(C)c1ncc2c(n1)N(C)CCN(CC1CC1)C2=O` it was -1.36%; in that of `COc1cc2c(cc1OC)CN(C(C(=O)O)c1c(C)nn(C)c1C)CC2` (stereo unspecified), -3.14%.
Take `O=C(NCCCn1cccn1)c1csc2c1CCCC2`: the cytotoxicity at 10 µM is -10.2%.
For the compound `CCO[C@@H]1CO[C@@]2(CCN(Cc3ccc4c(c3)OCO4)C2)C1`, the cytotoxicity at 10 µM is 5.53%.
The value for `Cc1cc(C)cc(OCCC(=O)N2CCOCC2c2ncon2)c1` (stereo unspecified) was -8.72%; that for `CN1CCCC(c2cccc(CCC(=O)NCC3(C)COC3)n2)C1` (stereo unspecified) was -8.24%; that for `Cc1ccn(CCC(=O)NCc2ccco2)n1` was 5.94%.
In the case of `CCS(=O)(=O)N1CCCN(CCCOC)CC1` it was 7.73%.
In the case of `CN(C)c1ncccc1CNS(=O)(=O)c1cc(F)cc(F)c1` it was -14%; in that of `Cc1ccc(C(=O)N2CCC3(CC2)COCCN(S(C)(=O)=O)C3)cc1C`, 3.27%; in that of `CCc1nccn1-c1cncc(C2CCCN2)n1` (stereo unspecified), -6.17%.
As for `CN(CCCNC(=O)CN1CCS(=O)(=O)CC1)c1ccccc1`, the cytotoxicity at 10 µM is -4.65%.
The value for `CN1CCN(CC2CC2)C(=O)c2cnc(N3CCCCC3)nc21` was 4.84%; that for `N#Cc1ccc(OC2CCN(C(=O)c3ccccc3Cl)CC2)nc1` was 3.93%; that for `CS(=O)(=O)c1cncnc1C1CCCNC1` (stereo unspecified) was -8.33%.
The value for `CC(C)c1cc(NC2CCN(C(=O)N3CCCC3)CC2)ncn1` was 10.2%.
In the case of `Cc1ncc(C(=O)N2CCCN(Cc3ccccc3F)CC2)c(O)n1` it was 0.903%.
Consider `N[C@H]1CN(C(=O)Cc2cc(F)cc(Cl)c2)C[C@@H]1C1CC1`, for which the cytotoxicity at 10 µM came to 0.0152%.
The value for `CCN(CC1CCOC1)C(=O)c1ccc(COc2ccccc2C#N)o1` (stereo unspecified) was 3.34%; that for `CN(C)C(=O)COC[C@@]12CCC[C@@H]1CN(C1CCC1)C2` was -1.25%.
Take `Cn1ncc(C(=O)N2CCN(CCS(C)(=O)=O)CC2)c1Cl`: the cytotoxicity at 10 µM turned out to be 4.33%.
In the case of `CCn1c(CN2CCN(C(=O)C3CCC3)CC2)nc2c(F)cccc21` it was -3.78%.
The value for `O=S(=O)(c1c(N2CCCC2)ccc2nonc12)N1CCCC1` was 5.95%.
In the case of `Cc1occc1C(=O)N1CCCC(c2nncn2C)C1` (stereo unspecified) it was -16%.
`c1csc(-c2nc(CN3CCCCC3Cn3cncn3)cs2)c1` (stereo unspecified): the cytotoxicity at 10 µM was -1.19%.
For the compound `O=C(c1ccnnc1)N1CCN2C[C@H](OCc3ccccn3)C[C@H]2C1`, the cytotoxicity at 10 µM was -77.2%.
On to `CC1CCN(c2nc(O)cc(C3CC(=O)N(C4CCCCC4)C3)n2)CC1` (stereo unspecified), for which the cytotoxicity at 10 µM stood at 3.81%.
`CS(=O)(=O)NC1CCN(Cc2ccc(OCc3ccccn3)cc2)CC1`: the cytotoxicity at 10 µM was found to be 1.63%.
The value for `COc1cccc(CNC(=O)N2CCCC(Cn3cc(CN)nn3)C2)c1` (stereo unspecified) was -2.07%; that for `CC(C)(C)c1cc(C(=O)NCCN2CCCS2(=O)=O)[nH]n1` was -8.16%; that for `CC(C)c1ccc(C(O)CN2CCN(Cc3nccn3C)CC2)cc1` (stereo unspecified) was -38.3%.
For `CN1CCCN(C(=O)c2cccn2-c2ccc3c(c2)OCCO3)CC1`, the cytotoxicity at 10 µM was 1.03%.
The value for `CCCOc1ccc2c(c1)OCC(C(=O)NC(C)Cn1ccnc1)=C2` (stereo unspecified) was -4.03%.
The value for `CCC(C(=O)NCc1csc(-c2ncccn2)n1)n1cccn1` (stereo unspecified) was -5.79%; that for `Cc1nc(N2CCOCC2)nc2c1CCN(Cc1cccnc1)CC2` was -0.368%; that for `COc1c(C2CCCN2C(=O)c2cc(C)on2)c(C)nn1C` (stereo unspecified) was 0.407%.
Take `Cn1ccc2ccc(C(=O)Nc3nc[nH]n3)cc21`: the cytotoxicity at 10 µM was -1.55%.
The value for `Cc1cc(C(=O)N2CCC(CCC(=O)NCCN(C)C)CC2)ccc1O` was 5.38%; that for `O=C(O)CNc1cc(-c2nccnc2N2CCCC2)c2cc[nH]c2n1` was 4.9%; that for `CCCN1CCC(c2nc3ccc(NCc4ccccc4)cn3n2)CC1` was -125%.
The value for `Cc1nc2c(N3CCN(CCO)CC3)nc(N)nc2n1C` was -10.8%.
In the case of `Cn1ccc(CNC(=O)Nc2ccc(S(=O)(=O)C(F)F)cc2)c1` it was 5.93%; in that of `O=c1c2cnc(N3CCCCC3)nc2ccn1Cc1ccco1`, -9.69%; in that of `Cc1nc(O)cc(C2CCCN(Cc3c(Cl)cncc3Cl)C2)n1` (stereo unspecified), -5.4%.
As to `Cn1cnc2c1CCN(CC(=O)N(Cc1ccsc1)C1CC1)C2`, the cytotoxicity at 10 µM is -0.157%.
Regarding `Cc1nc(C)c(CC(=O)N2C[C@@H](C(=O)O)[C@H](c3ccccc3C)C2)s1`, the cytotoxicity at 10 µM was -120%.
The value for `CN(C)C(C(=O)N1CCC(N2CCSCC2)CC1)c1ccccc1F` (stereo unspecified) was 9.22%.
The value for `COc1ccc(CNC(=O)Nc2ccc(S(=O)(=O)C(F)F)cc2)cc1` was 33.6%; that for `COC(C)(C)CC(C)NCc1cc(-c2ccco2)on1` (stereo unspecified) was 1.81%.

Values taken from ChEMBL document CHEMBL4513216, “Probing the Open Global Health Chemical Diversity Library for Multistage-Active Starting Points for Next-Generation Antimalarials” (ACS Infect Dis, 2020).
